# Measurements as given in ChEMBL document CHEMBL1128218, “New alpha-thiol dipeptide dual inhibitors of angiotensin-I converting enzyme and neutral endopeptidase EC 3.4.24.11” (J Med Chem, 1995).
# Columns and labels:
# [1] = molecular target: T1, Angiotensin-converting enzyme (Rattus norvegicus) (UniProt P47820); test: Evaluation of plasma inhibition of Angiotensin I converting enzyme activity in conscious rat 4 hours after peroral administration at a dose of 12.3 mg/kg; assay type: functional, organism-based; set-up: dose 12.3 mg/kg
# T1 sequence (whole entry): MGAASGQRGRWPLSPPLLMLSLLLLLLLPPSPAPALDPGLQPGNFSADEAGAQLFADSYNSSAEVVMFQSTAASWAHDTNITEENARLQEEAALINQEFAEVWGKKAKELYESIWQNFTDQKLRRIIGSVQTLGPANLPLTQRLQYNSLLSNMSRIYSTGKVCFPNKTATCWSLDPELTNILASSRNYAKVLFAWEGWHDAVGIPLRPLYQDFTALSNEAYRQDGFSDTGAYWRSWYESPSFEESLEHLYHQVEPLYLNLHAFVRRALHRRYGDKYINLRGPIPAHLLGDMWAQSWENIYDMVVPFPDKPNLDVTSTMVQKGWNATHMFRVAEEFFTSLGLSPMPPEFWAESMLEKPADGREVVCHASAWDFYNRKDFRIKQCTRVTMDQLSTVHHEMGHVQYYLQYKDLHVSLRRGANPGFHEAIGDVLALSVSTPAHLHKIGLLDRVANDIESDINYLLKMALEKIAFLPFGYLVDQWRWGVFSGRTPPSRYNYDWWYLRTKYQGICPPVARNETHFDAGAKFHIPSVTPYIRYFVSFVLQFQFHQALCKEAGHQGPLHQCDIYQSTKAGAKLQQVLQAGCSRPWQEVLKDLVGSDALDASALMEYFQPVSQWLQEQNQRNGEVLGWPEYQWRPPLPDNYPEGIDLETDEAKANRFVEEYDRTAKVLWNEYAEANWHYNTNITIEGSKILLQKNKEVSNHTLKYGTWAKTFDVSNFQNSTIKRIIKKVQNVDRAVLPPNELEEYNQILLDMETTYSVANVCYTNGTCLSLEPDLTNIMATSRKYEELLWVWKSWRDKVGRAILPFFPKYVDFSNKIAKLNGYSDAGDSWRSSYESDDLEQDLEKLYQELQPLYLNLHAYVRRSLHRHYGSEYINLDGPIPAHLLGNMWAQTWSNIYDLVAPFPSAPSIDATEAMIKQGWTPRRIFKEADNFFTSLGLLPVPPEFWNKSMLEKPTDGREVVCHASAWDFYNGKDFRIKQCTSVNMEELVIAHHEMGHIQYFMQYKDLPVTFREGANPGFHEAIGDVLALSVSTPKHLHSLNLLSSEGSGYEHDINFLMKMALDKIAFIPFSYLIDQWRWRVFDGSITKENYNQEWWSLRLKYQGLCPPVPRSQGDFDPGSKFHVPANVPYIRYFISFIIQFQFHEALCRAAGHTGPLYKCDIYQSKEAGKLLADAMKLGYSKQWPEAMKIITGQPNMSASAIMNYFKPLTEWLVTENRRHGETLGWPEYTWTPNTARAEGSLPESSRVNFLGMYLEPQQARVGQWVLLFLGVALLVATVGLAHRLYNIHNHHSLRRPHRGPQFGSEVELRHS
# Procedure, shortened: (§1)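 Male conscious normotensive Sprague-Dawley rats (275-390 g) fitted the day before with femoral arterial and venous catheters under methohexital anesthesia. Three angiotensin-I challenges (300 ng/kg iv) given as baseline. Compound given iv, ia or po (12.3 mg/kg po dose in 3% cornstarch at 1 mg/mL), then AI challenges repeated at set times. Pressor response compared with the mean baseline response and expressed as % inhibition.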
# [2] = molecular target: T1, Angiotensin-converting enzyme (Rattus norvegicus); test: Evaluation of plasma inhibition of Angiotensin I converting enzyme activity in conscious rat 1 hour after peroral administration at a dose of 12.3 mg/kg; assay type: functional, organism-based; set-up: dose 12.3 mg/kg; procedure, shortened: as §1
# [3] = molecular target: T1, Angiotensin-converting enzyme (Rattus norvegicus); test: Evaluation of plasma inhibition of Angiotensin I converting enzyme activity in conscious rat 2 hours after peroral administration at a dose of 12.3 mg/kg; assay type: functional, organism-based; set-up: dose 12.3 mg/kg; procedure, shortened: as §1
# [4] = molecular target: T1, Angiotensin-converting enzyme (Rattus norvegicus); test: Evaluation of plasma inhibition of Angiotensin I converting enzyme activity in conscious rat 6 hours after peroral administration at a dose of 12.3 mg/kg; assay type: functional, organism-based; set-up: dose 12.3 mg/kg; procedure, shortened: as §1
# [5] = molecular target: T2, Angiotensin-converting enzyme (Oryctolagus cuniculus, UniProt P12822); test: Evaluation of in vitro inhibitory activity against Angiotensin I converting enzyme
# T2 sequence (P12822 whole entry): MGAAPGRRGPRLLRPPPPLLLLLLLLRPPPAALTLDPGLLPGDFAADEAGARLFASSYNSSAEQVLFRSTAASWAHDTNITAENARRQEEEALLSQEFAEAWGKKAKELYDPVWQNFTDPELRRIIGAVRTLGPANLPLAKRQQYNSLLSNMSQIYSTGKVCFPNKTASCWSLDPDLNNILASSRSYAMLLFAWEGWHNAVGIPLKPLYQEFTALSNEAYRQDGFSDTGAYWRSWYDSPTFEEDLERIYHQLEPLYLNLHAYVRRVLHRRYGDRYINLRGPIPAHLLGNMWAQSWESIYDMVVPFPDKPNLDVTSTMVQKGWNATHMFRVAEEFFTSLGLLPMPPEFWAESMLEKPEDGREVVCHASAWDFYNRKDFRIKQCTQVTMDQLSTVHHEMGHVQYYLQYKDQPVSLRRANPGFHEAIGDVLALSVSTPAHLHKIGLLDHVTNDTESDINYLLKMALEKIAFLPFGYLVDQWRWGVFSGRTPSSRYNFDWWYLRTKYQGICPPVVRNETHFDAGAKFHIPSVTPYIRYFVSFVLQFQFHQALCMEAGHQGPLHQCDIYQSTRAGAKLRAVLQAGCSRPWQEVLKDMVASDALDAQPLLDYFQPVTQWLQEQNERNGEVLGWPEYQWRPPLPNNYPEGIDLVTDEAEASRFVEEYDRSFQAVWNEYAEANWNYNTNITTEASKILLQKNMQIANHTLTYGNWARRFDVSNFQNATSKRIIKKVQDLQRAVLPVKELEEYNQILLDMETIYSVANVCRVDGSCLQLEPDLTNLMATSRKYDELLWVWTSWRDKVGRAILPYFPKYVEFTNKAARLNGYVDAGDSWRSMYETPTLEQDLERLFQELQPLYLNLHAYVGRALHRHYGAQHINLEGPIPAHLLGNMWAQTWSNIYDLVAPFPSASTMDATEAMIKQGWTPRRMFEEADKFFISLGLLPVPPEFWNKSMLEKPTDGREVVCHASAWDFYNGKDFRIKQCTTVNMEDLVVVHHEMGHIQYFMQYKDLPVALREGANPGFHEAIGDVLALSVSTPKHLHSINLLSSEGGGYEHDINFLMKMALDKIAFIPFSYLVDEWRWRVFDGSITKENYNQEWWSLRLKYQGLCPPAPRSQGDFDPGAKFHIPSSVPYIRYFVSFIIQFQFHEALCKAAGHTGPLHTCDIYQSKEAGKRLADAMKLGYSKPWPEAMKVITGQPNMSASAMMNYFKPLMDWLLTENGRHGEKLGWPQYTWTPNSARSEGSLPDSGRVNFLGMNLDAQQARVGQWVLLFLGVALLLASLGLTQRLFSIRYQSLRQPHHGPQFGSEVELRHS
# Procedure, shortened: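 Rabbit lung ACE in 300 mM NaCl, 100 mM KH2PO4 (pH 8.3). Enzyme and drug mixed, then hippurylhistidylleucine (2 mg/mL stock) added and incubated 75 min at room temperature. Stopped with 1 N NaOH, o-phthalaldehyde added for 10 min at 25 °C, acidified with HCl, OD read at 360 nm.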
# Neprilysin = molecular target: T3, Neprilysin (Rattus norvegicus, UniProt P07861); test: Evaluation of in vitro inhibitory activity against Neutral endopeptidase
# T3 sequence (P07861 whole entry): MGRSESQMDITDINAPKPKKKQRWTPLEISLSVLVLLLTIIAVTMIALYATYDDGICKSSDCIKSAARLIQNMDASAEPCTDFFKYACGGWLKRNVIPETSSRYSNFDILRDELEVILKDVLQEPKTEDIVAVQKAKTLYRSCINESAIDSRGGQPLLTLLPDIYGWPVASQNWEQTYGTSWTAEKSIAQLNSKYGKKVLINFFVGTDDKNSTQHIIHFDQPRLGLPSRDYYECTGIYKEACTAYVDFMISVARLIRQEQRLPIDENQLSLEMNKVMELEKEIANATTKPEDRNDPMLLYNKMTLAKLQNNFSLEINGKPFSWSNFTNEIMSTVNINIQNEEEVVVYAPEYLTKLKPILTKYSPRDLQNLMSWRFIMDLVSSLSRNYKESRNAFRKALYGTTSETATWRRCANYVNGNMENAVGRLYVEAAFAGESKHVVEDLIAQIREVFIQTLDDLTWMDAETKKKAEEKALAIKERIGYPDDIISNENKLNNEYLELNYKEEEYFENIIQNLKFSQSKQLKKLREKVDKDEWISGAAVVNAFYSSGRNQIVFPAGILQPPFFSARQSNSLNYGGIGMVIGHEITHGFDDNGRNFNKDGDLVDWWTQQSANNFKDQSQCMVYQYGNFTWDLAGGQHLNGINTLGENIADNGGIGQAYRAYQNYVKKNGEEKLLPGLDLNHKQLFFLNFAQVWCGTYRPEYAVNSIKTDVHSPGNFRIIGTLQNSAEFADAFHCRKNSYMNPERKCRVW
# Procedure, shortened: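 Rat kidney cortex membrane homogenate (4.2 μg protein) preincubated 10 min at 25 °C with increasing inhibitor concentrations. Then 500 μM GAAP (final) in 50 mM Tris pH 7.4 with leucine aminopeptidase M, 25 min at 25 °C. Done in duplicate; IC50 from curves of seven points near the IC50.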
# [6] = molecular target: T1, Angiotensin-converting enzyme (Rattus norvegicus); test: Evaluation of plasma inhibition of Angiotensin I converting enzyme activity in conscious rat 4 hours after ia administration at a dose of 10 mg/kg; assay type: functional, organism-based; set-up: dose 10 mg/kg; procedure, shortened: as §1
# [7] = molecular target: T1, Angiotensin-converting enzyme (Rattus norvegicus); test: Evaluation of plasma inhibition of Angiotensin I converting enzyme activity in conscious rat 2 hours after ia administration at a dose of 10 mg/kg; assay type: functional, organism-based; set-up: dose 10 mg/kg; procedure, shortened: as §1
# [8] = molecular target: T1, Angiotensin-converting enzyme (Rattus norvegicus); test: Evaluation of plasma inhibition of Angiotensin I converting enzyme activity in conscious rat 1 hour after ia administration at a dose of 10 mg/kg; assay type: functional, organism-based; set-up: dose 10 mg/kg; procedure, shortened: as §1
# [9] = molecular target: T1, Angiotensin-converting enzyme (Rattus norvegicus); test: Evaluation of plasma inhibition of Angiotensin I converting enzyme activity in conscious rat 6 hours after ia administration at a dose of 10 mg/kg; assay type: functional, organism-based; set-up: dose 10 mg/kg; procedure, shortened: as §1
Structure (SMILES),IC50 [5] [nM],IC50 (Neprilysin) [nM],further results
CCOC(=O)[C@H](Cc1c[nH]c2ccccc12)NC(=O)C1(NC(=O)[C@@H](SC(C)=O)C(C)C)CCCC1,–,–,inhibition [1]: 71%; inhibition [2]: 83%; inhibition [3]: 72%; inhibition [4]: 64%
CC(C)[C@H](S)C(=O)NC1(C(=O)N[C@@H](Cc2c[nH]c3ccc(O)cc23)C(=O)O)CCCC1,13,2,–
O=C(O)CN1C(=O)[C@@H](N[C@@H](CCc2ccccc2)C(=O)O)CCc2ccccc21,–,–,inhibition [6]: 27%; inhibition [7]: 74%; inhibition [8]: 100%; inhibition [9]: 7%

# The next lines start with results.
IC50 [5] [nM],IC50 (Neprilysin) [nM],Structure (SMILES),further results
65,15,CC(C)[C@H](S)C(=O)NC1(C(=O)N[C@@H](Cc2ccc(O)cc2)C(=O)O)CC2CCC1C2 (stereo partly specified),–
139,16,CC(C)[C@H](S)C(=O)NC1(C(=O)N[C@@H](Cc2ccc(-c3ccccc3)cc2)C(=O)O)CCCC1,–
37,3.1,CC(C)[C@H](S)C(=O)NC1(C(=O)N[C@@H](Cc2cccnc2)C(=O)O)CCCC1,–
